Measured values reported in ChEMBL document CHEMBL4396973, “Design and development of a series of borocycles as selective, covalent kallikrein 5 inhibitors” (Bioorg Med Chem Lett, 2019).

Key:
[1] = biological target: T1, Kallikrein-1 (Homo sapiens, UniProt P06870); assay: Inhibition of human recombinant N-terminal His-tagged and enterokinase cleavage site-fused KLK1 (19 to 262 residues) expressed in baculovirus infected Sf9 insect cells using R110 labelled GSK3162232A as substrate measured at 30 secs interval for 5 mins by FLINT assay
[2] = Dissociation constant, borocycle pKa of the compound; assay type: physicochemical
[3] = biological target: Coagulation factor X (Homo sapiens, UniProt P00742); assay: Inhibition of recombinant human C-terminal 10-His-tagged factor Xa (L24 to K488 residues) expressed in baculovirus infected Sf21 insect cells using Mca-RPKPVE-Nval-WRK(Dnp)-NH2 as substrate incubated for 40 mins by FLINT assay
[4] = biological target: Plasma kallikrein (Homo sapiens, UniProt P03952); assay: Inhibition of human C-terminal 6-His-tagged KLKB1 (G20-A638 residues) expressed in mouse NS0 cells using PFR-AMC as substrate incubated for 40 mins by FLINT assay
[5] = biological target: Kallikrein-7 (Homo sapiens, UniProt P49862); assay: Inhibition of recombinant human C-terminal 10-His-tagged KLK7 (Glu23 to His252 residues) expressed in mouse NS0 cells using 5-FAM-E-A-L-Y-L-V-S-G-C(5-TAMRA) as substrate incubated for 40 mins by FLINT assay
[6] = biological target: T2, Kallikrein-8 (Homo sapiens, UniProt O60259); assay: Inhibition of recombinant human C-terminal 10-His-tagged KLK8 (Gln29 to Gly260 residues) expressed in mouse NS0 cells using BOC-VPR-AMC as substrate incubated for 40 mins by FLINT assay
T2 sequence (O60259 whole entry): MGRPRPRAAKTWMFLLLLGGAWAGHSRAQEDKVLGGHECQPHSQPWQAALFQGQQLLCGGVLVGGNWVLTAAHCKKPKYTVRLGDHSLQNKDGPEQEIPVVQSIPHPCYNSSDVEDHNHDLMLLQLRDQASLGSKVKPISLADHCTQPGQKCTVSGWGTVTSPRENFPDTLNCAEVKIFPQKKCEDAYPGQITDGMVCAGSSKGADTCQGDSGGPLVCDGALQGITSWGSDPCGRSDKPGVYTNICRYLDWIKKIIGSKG

[7] = biological target: T3, Kallikrein-14 (Homo sapiens, UniProt Q9P0G3); assay: Inhibition of recombinant human C-terminal 10-His-tagged KLK14 (Q19 to M248 residues) expressed in mouse NS0 cells using BOC-VPR-AMC as substrate incubated for 40 mins by FLINT assay
T3 sequence (Q9P0G3 whole entry): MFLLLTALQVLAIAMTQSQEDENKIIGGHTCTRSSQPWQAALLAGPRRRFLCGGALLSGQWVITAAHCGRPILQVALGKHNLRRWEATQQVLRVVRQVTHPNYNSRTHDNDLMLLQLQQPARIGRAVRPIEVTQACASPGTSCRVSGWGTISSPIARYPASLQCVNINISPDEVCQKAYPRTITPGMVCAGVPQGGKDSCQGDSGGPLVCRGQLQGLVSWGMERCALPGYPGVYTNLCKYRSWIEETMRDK

[8] = biological target: T4, Suppressor of tumorigenicity 14 protein (Homo sapiens, UniProt Q9Y5Y6); assay: Inhibition of recombinant human N-terminal Met and 6-His-tagged matriptase (G596 to V855 residues) expressed in Escherichia coli using Boc-QAR-AMC as substrate incubated for 40 mins by FLINT assay
T4 sequence (Q9Y5Y6 whole entry): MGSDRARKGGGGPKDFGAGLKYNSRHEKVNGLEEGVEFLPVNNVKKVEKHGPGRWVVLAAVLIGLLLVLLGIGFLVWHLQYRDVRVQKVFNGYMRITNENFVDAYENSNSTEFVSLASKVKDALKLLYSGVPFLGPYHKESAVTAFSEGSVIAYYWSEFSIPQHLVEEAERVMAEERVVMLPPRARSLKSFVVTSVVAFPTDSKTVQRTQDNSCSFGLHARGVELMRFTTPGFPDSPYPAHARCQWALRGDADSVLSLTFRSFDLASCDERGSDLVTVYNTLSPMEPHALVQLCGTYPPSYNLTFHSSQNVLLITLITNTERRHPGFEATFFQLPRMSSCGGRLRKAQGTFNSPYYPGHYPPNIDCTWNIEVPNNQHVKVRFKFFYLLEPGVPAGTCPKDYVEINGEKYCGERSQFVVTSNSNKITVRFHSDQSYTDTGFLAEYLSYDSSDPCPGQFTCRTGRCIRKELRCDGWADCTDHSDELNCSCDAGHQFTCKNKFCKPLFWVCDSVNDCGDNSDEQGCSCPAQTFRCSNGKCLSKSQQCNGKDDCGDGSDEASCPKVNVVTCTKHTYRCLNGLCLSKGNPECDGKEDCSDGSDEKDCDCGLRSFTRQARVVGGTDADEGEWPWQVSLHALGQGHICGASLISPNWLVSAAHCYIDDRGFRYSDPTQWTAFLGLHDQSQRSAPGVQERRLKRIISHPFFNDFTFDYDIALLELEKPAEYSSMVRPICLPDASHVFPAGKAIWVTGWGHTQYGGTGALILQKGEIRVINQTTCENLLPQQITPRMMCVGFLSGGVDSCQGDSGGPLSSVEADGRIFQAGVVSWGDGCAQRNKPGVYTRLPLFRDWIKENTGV

[9] = biological target: Prothrombin (Homo sapiens, UniProt P00734); assay: Inhibition of human recombinant C-terminal 10-His-tagged thrombin (M1 to E622 residues) expressed in mouse NS0 cells using BOC-VPR-AMC as substrate incubated for 40 mins by FLINT assay
[10] = biological target: T5, Neutrophil elastase (Homo sapiens, UniProt P08246); assay: Inhibition of human neutrophil elastase using MeOSuc-AAPV-AMC as substrate incubated for 40 mins by FLINT assay
T5 sequence (P08246 whole entry): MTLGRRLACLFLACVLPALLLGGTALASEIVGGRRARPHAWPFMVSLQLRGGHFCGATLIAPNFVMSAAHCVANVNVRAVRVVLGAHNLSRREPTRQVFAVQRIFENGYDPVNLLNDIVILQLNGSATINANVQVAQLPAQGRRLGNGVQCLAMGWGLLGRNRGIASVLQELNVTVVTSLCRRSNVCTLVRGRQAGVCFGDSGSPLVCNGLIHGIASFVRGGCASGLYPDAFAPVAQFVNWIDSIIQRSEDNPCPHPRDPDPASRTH

[11] = biological target: Urokinase-type plasminogen activator (Homo sapiens, UniProt P00749); assay: Inhibition of recombinant human C-terminal 10-His-tagged urokinase (M1 to L431 residues) expressed in mouse NS0 cells using Z-GGR-AMC as substrate incubated for 40 mins by FLINT assay
[12] = biological target: T6, Kallikrein-5 (Homo sapiens, UniProt Q9Y337); assay: Inhibition of human recombinant 6His-Q-FLAG-tagged KLK5 expressed in baculovirus infected Sf9 insect cells using (Tos-Gly-Pro-Arg)2[R110].2TFA as substrate measured at 30 secs interval for 5 mins using 1 x 10'10M enzyme by FLINT assay
T6 sequence (Q9Y337 whole entry): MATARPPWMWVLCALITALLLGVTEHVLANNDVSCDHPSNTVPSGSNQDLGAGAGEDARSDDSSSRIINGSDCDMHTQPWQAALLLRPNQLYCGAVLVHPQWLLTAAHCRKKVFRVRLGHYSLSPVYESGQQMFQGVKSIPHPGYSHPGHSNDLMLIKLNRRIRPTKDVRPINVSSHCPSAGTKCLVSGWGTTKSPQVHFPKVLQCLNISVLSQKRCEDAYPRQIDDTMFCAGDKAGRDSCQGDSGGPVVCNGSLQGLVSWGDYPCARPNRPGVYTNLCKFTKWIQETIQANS

[13] = biological target: T6, Kallikrein-5; assay: Inhibition of human recombinant 6His-Q-FLAG-tagged KLK5 expressed in baculovirus infected Sf9 insect cells using (Tos-Gly-Pro-Arg)2[R110].2TFA as substrate measured at 30 secs interval for 5 mins by FLINT assay
Summary of the method: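 Standard KLK5 assay format. Its theoretical tight-binding limit corresponds to pIC50 8.4.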

[14] = biological target: T1, Kallikrein-1; assay: Inhibition of human recombinant N-terminal His-tagged and enterokinase cleavage site-fused KLK1 (19 to 262 residues) expressed in baculovirus infected Sf9 insect cells at 10 uM using R110 labelled GSK3162232A as substrate measured at 30 secs interval for 5 mins by FLINT assay relative to control
[15] = organism: Homo sapiens; assay: Selectivity ratio of IC50 for human C-terminal 6-His-tagged KLKB1 (G20 to A638 residues) expressed in mouse NS0 cells to IC50 for human recombinant 6His-Q-FLAG-tagged KLK5 expressed in baculovirus infected Sf9 insect cells

Compound | IC50 [1] [µM] | pKa [2] | IC50 [3] [µM] | IC50 [4] [µM] | IC50 [5] [µM] | IC50 [6] [µM] | IC50 [7] [µM] | IC50 [8] [µM] | IC50 [9] [µM] | IC50 [10] [µM] | IC50 [11] [µM] | IC50 [12] [µM] | IC50 [13] [µM] | inhibition [14] [%] | Ratio IC50 [15]
N=C(N)c1ccc(NCC2Cc3ccccc3B(O)O2)cc1 (racemic) | > 10 |  |  |  |  |  |  |  |  |  |  |  | 1.58 | 35 | 
N=C(N)c1ccc(Oc2ccc3c(c2)B(O)OC3)cc1 | 25.1 |  |  |  |  |  |  |  |  |  |  |  | 50.1 |  | 
N=C(N)c1cccc(COc2ccc3c(c2)B(O)OC3)c1 | 158 |  |  |  |  |  |  |  |  |  |  |  | 12.6 |  | 
N=C(N)c1ccc(CC2OB(O)c3ccc(F)cc32)cc1OCc1cccnc1 (racemic) | > 10 | 4.66 | 63.1 | 0.794 | > 100 | 12.6 | 31.6 | 39.8 | 15.8 | 100 | > 100 | 0.01 | 0.0158 | 10 | 10
Cc1cccc2c1B(O)OC(c1ccc(C(=N)N)c(OCc3cccnc3)c1)C2 (racemic) | > 10 |  | 50.1 | 0.0794 | > 100 | 1.58 | 0.398 | 1.26 | 3.16 | 0.794 | 5.01 | 0.0251 | 0.0251 | 27 | 10
N=C(N)c1ccc(COc2ccc3c(c2)B(O)OC3)cc1 | 39.8 |  |  |  |  |  |  |  |  |  |  |  | 39.8 |  | 
N=C(N)c1ccc(C2OB(O)c3ccccc32)cc1 (racemic) | 79.4 |  |  |  |  |  |  |  |  |  |  |  | 398 |  | 
N=C(N)c1ccc(COc2cccc3c2B(O)OC3)cc1 | 501 |  |  |  |  |  |  |  |  |  |  |  | 31.6 |  | 
N=C(N)c1ccc(COc2ccc3c(c2)COB3O)cc1 | 158 |  |  |  |  |  |  |  |  |  |  |  | 6.31 |  | 
N=C(N)c1ccc(C2CCCB(O)O2)cc1 (racemic) | 63.1 |  |  |  |  |  |  |  |  |  |  |  | 39.8 |  | 

Now from value to compound, other results behind:

IC50 [1] [µM] | pKa [2] | IC50 [3] [µM] | IC50 [4] [µM] | IC50 [5] [µM] | IC50 [6] [µM] | IC50 [7] [µM] | IC50 [8] [µM] | IC50 [9] [µM] | IC50 [10] [µM] | IC50 [11] [µM] | IC50 [12] [µM] | IC50 [13] [µM] | inhibition [14] [%] | Compound | Ratio IC50 [15]
0.398 | 4.54 | 1.58 | 0.01 | 39.8 | 0.0251 | 0.126 | 2 | 3.98 | > 100 | 12.6 | 0.000501 |  |  | N=C(N)c1ccc(C2Cc3ccc(C(F)(F)F)cc3B(O)O2)cc1OCc1cccnc1 (racemic) | 
3.98 to 6.31 | 4.26 | 5.01 | 0.2 | > 100 | 0.251 | 0.2 | 15.8 | 2 | 1.26 | 79.4 | 0.00126 |  |  | N=C(N)c1ccc(C2Cc3cc(Cl)c(F)cc3B(O)O2)cc1OCc1cccnc1 (racemic) | 
7.94 |  |  |  |  |  |  |  |  |  |  |  | 200 |  | N=C(N)c1ccc(CNc2cccc3c2B(O)OC3)cc1 | 
3.98 | 4.66 | 63.1 | 0.0794 | > 100 | 0.316 | 0.316 | 10 | 10 | 31.6 | > 100 | 0.00794 | 0.00631 |  | N=C(N)c1ccc(C2Cc3ccc(F)cc3B(O)O2)cc1OCc1cccnc1 (racemic) | 10
0.316 to 3.98 | 4.77 | 5.01 | 0.794 | > 100 | 7.94 | 12.6 | 63.1 | 2 | 1.58 | 79.4 | 0.00158 | 0.0126 |  | N=C(N)c1ccc(CC2OB(O)c3cc(F)ccc32)cc1OCc1cccnc1 (racemic) | 10
0.631 |  | 10 | 0.0501 | 39.8 | 0.251 | 1.58 | 7.94 | 3.16 | 6.31 | 50.1 | 0.00794 | 0.01 |  | N=C(N)c1ccc(C2Cc3ccccc3B(O)O2)cc1OCc1ccccc1Cl (racemic) | 10
0.501 |  |  |  |  |  |  |  |  |  |  |  | 3.98 |  | N=C(N)c1cccc(C2Cc3ccccc3B(O)O2)c1 (racemic) | 
1.58 |  | 2 | 0.00501 | 39.8 | 0.1 | 0.251 | 0.0126 | 0.398 | 15.8 | 0.0631 | 0.00501 | 0.00794 |  | N=C(N)c1ccc(C2Cc3ccccc3B(O)O2)cc1OCc1cccc(Cl)c1 (racemic) | 10
10 |  |  |  |  |  |  |  |  |  |  |  | 6.31 |  | N=C(N)c1ccc(OCc2ccc3c(c2)B(O)OC3)cc1 | 
